Measurements as given in ChEMBL document CHEMBL1165943, “Design and synthesis of new anticancer pyrimidines with multiple-kinase inhibitory effect” (Bioorg Med Chem, 2010).
Calls of active or inactive are those of the source. The calls are words filed in the database; no cut-off is given here.

Legend:
[1] = system: SK-OV-3; test: Growth inhibition of human SKOV3 cells after 48 hrs by sulforhodamine B assay; type: functional, cell-based; conditions: SK-OV-3, 48 h
Procedure, shortened: (§1)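 Cells grown in RPMI 1640 with 5% FBS and 2 mM L-glutamine, seeded at 5,000–40,000 cells/well according to doubling time. After 24 h, time-zero plates are TCA-fixed. Five concentrations (10-fold or ½log dilutions, DMSO stocks) are applied for 48 h at 37 °C, 5% CO₂. Cells are TCA-fixed, SRB-stained and read at 515 nm. IC₅₀ is taken from [(Ti−Tz)/(C−Tz)]×100 = 50.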

[2] = system: DU-145; test: Growth inhibition of human DU145 cells after 48 hrs by sulforhodamine B assay; type: functional, cell-based; conditions: for CC50: read-out: LC50 (the source's name); procedure, shortened: as §1
[3] = system: MDA-MB-231; test: Growth inhibition of human MDA-MB-231 cells after 48 hrs by sulforhodamine B assay; type: functional, cell-based; conditions: MDA-MB-231, 48 h; procedure, shortened: as §1
[4] = system: MOLT-4; test: Cytotoxicity against human MOLT4 cells assessed as cell growth at 0.001 uM after 48 hrs by sulforhodamine B assay; type: functional; conditions: MOLT-4, 48 h, read-out: Activity
[5] = system: NCI-H23; test: Cytotoxicity against human NCI-H23 cells assessed as cell growth at 0.001 uM after 48 hrs by sulforhodamine B assay; type: functional; conditions: NCI-H23, 48 h, read-out: Activity
[6] = system: NCI-H460; test: Cytotoxicity against human NCI-H460 cells assessed as cell growth at 0.001 uM after 48 hrs by sulforhodamine B assay; type: functional; conditions: NCI-H460, 48 h, read-out: Activity
[7] = system: NCI-H522; test: Cytotoxicity against human NCI-H522 cells assessed as cell growth at 100 nM after 48 hrs by sulforhodamine B assay; type: functional; conditions: NCI-H522, 48 h, read-out: Activity
[8] = system: SF-268; test: Cytotoxicity against human SF268 cells assessed as cell growth at 100 nM after 48 hrs by sulforhodamine B assay; type: functional; conditions: SF-268, 48 h, read-out: Activity
[9] = system: SK-MEL-5; test: Cytotoxicity against human SK-MEL-5 cells assessed as cell growth at 100 nM after 48 hrs by sulforhodamine B assay; type: functional; conditions: SK-MEL-5, 48 h, read-out: Activity
[10] = system: A498; test: Cytotoxicity against human A498 cells assessed as cell growth at 100 nM after 48 hrs by sulforhodamine B assay; type: functional; conditions: A498, 48 h, read-out: Activity
Procedure, shortened: (§2)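 Cells grown in RPMI 1640 with 5% FBS and 2 mM L-glutamine, seeded at 5,000–40,000 cells/well by doubling time. Time-zero plates TCA-fixed after 24 h. Five concentrations (10-fold or half-log dilutions from DMSO stock) added; 48 h at 37 °C, 5% CO2. Cold TCA fixation (final 10%, 60 min, 4 °C), 0.4% SRB stain, dye solubilized in 10 mM trizma base, A515.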

[11] = system: HL-60(TB); test: Cytotoxicity against human HL-60(TB) cells assessed as cell growth at 0.01 uM after 48 hrs by sulforhodamine B assay; type: functional; conditions: HL-60, 48 h, read-out: Activity
Procedure, shortened: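 Five-concentration HL-60(TB) test in RPMI 1640 with 5% FBS and 2 mM L-glutamine. Cells are plated at 5,000–40,000/well and a TCA-fixed time-zero plate is read at drug addition after 24 h. Drug is dissolved in DMSO and given as five 10-fold or ½log dilutions for 48 h at 37 °C, 5% CO2. Settled cells are fixed with TCA, stained with SRB and read at 515 nm.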

[12] = system: SF-539; test: Cytotoxicity against human SF539 cells assessed as cell growth at 0.01 uM after 48 hrs by sulforhodamine B assay; type: functional; conditions: SF-539, 48 h, read-out: Activity
[13] = system: UACC-62; test: Cytotoxicity against human UACC62 cells assessed as cell growth at 10 uM after 48 hrs by sulforhodamine B assay; type: functional; conditions: UACC-62, 48 h, read-out: Activity
[14] = system: BT-549; test: Cytotoxicity against human BT549 cells assessed as cell growth at 100 nM after 48 hrs by sulforhodamine B assay; type: functional; conditions: BT-549, 48 h, read-out: Activity; procedure, shortened: as §2
[15] = system: MDA-MB-468; test: Cytotoxicity against human MDA-MB-468 cells assessed as cell growth at 100 nM after 48 hrs by sulforhodamine B assay; type: functional; conditions: MDA-MB-468, 48 h, read-out: Activity
[16] = system: EKVX; test: Cytotoxicity against human EKVX cells assessed as cell growth at 1 uM after 48 hrs by sulforhodamine B assay; type: functional; conditions: read-out: Activity
[17] = system: HOP-62; test: Cytotoxicity against human HOP62 cells assessed as cell growth at 1 uM after 48 hrs by sulforhodamine B assay; type: functional; conditions: HOP-62, 48 h, read-out: Activity
[18] = system: UACC-257; test: Cytotoxicity against human UACC257 cells assessed as cell growth at 0.01 uM after 48 hrs by sulforhodamine B assay; type: functional; conditions: UACC-257, 48 h, read-out: Activity
[19] = system: BT-549; test: Cytotoxicity against human BT549 cells assessed as cell growth at 1 uM after 48 hrs by sulforhodamine B assay; type: functional; conditions: BT-549, 48 h, read-out: Activity; procedure, shortened: as §2
[20] = system: A549; test: Growth inhibition of human A549 cells after 48 hrs by sulforhodamine B assay; type: functional, cell-based; conditions: A549, 48 h; for CC50: read-out: LC50 (the source's name)
Procedure, shortened: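 Five-dose SRB assay. Cells in RPMI 1640 with 5% FBS and 2 mM L-glutamine were seeded at 5,000–40,000 cells/well, with a TCA-fixed time-zero plate (Tz) taken at 24 h. Compound stocks were in DMSO, serially diluted 10-fold or ½-log to five concentrations, and incubated 48 h at 37 °C. Plates were stained with SRB and read at 515 nm. IC₅₀ was taken where [(Ti−Tz)/(C−Tz)]×100 = 50.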

[21] = system: NCI-H322M; test: Growth inhibition of human NCI-H322M cells after 48 hrs by sulforhodamine B assay; type: functional, cell-based; conditions: for CC50: read-out: LC50 (the source's name); procedure, shortened: as §1
[22] = system: HCT-116; test: Growth inhibition of human HCT116 cells after 48 hrs by sulforhodamine B assay; type: functional, cell-based; conditions: HCT-116, 48 h; for CC50: read-out: LC50 (the source's name); procedure, shortened: as §1
[23] = system: HCT-15; test: Growth inhibition of human HCT15 cells after 48 hrs by sulforhodamine B assay; type: functional, cell-based; conditions: HCT-15, 48 h; for CC50: read-out: LC50 (the source's name); procedure, shortened: as §1
[24] = system: SF-295; test: Growth inhibition of human SF295 cells after 48 hrs by sulforhodamine B assay; type: functional, cell-based; conditions: SF-295, 48 h; for CC50: read-out: LC50 (the source's name); procedure, shortened: as §1
[25] = system: LOX IMVI; test: Growth inhibition of human LOXIMVI cells after 48 hrs by sulforhodamine B assay; type: functional, cell-based; conditions: for CC50: read-out: LC50 (the source's name); procedure, shortened: as §1

Work on `CC(=O)c1ccccc1-c1ccc(-c2ccnc(NC(=O)Nc3cc(N4CCOCC4)cc(C(F)(F)F)c3)n2)cn1` yielded a GI50 [1] greater than 100 µM, an IC50 [1] of 9.42 µM and an LC50 (concentration giving 50% net cell kill) [1] greater than 100 µM. It also gave a TGI [1] greater than 100 µM, a TGI ([2]; Homo sapiens, DU-145, 48 h) greater than 100 µM and a CC50 ([2]; Homo sapiens, DU-145, 48 h) greater than 100 µM. For the same compound, the IC50 ([2]; du-145) was “Not Active”, the IC50 [3] was 3.1 µM and the LC50 [3] was greater than 100 µM. The TGI [3] was greater than 100 µM, the growth at 0.001 µM [4] was 94% and the growth at 0.001 µM [5] was 98%. It also gave a growth at 0.001 µM [6] of 109%, a growth at 0.1 µM [7] of 101% and a growth at 0.1 µM [8] of 90%. For the same compound, the growth at 0.1 µM [9] was 84%, the growth at 0.1 µM [10] was 72% and the growth at 0.01 µM [11] was 87%. The growth at 0.01 µM [12] was 107%, the growth at 10 µM [13] was 63% and the growth at 0.1 µM [14] was 74%. The growth at 0.1 µM [15] was 103%, the growth at 1 µM [16] was 63% and the growth at 1 µM [17] was 21%. For the same compound, the growth at 0.01 µM [18] was 79%, the growth at 1 µM [19] was 21% and the GI50 [20] was greater than 100 µM. The IC50 [20] was greater than 100 µM, the TGI [20] was greater than 100 µM and the CC50 [20] was greater than 100 µM. It also gave a GI50 [21] greater than 100 µM, an IC50 [21] greater than 100 µM and a TGI [21] greater than 100 µM. The CC50 [21] was greater than 100 µM, the GI50 [22] was greater than 100 µM and the IC50 [22] was greater than 100 µM. The TGI [22] was greater than 100 µM, the CC50 [22] was greater than 100 µM and the GI50 [23] was greater than 100 µM. It also gave an IC50 [23] greater than 100 µM, a TGI [23] greater than 100 µM and a CC50 [23] greater than 100 µM. It also gave a GI50 [24] of 40.2 µM, an IC50 [24] of 9.04 µM and a TGI [24] greater than 100 µM. For the same compound, the CC50 [24] was greater than 100 µM, the GI50 [25] was 34.9 µM and the IC50 [25] was greater than 100 µM. The TGI [25] was greater than 100 µM and the CC50 [25] was greater than 100 µM.
With `CC(=O)Nc1cccc(-c2ccc(-c3ccnc(NC(=O)Nc4cc(C(F)(F)F)cc(C(F)(F)F)c4)n3)cn2)c1.Cl` the GI50 [1] was 13.1 µM, the IC50 [1] was 13.1 µM and the LC50 (concentration giving 50% net cell kill) [1] was 78.8 µM. It also gave a TGI [1] of 32.2 µM, a GI50 ([2]; Homo sapiens, DU-145, 48 h) of 6.57 µM and a TGI ([2]; Homo sapiens, DU-145, 48 h) of 19.6 µM. It also gave an IC50 ([2]; Homo sapiens, DU-145, 48 h, read-out: IC50) of 6.57 µM, a CC50 ([2]; Homo sapiens, DU-145, 48 h) of 47 µM and a GI50 [3] of 3.72 µM. The IC50 [3] was 3.72 µM, the LC50 [3] was 62 µM and the TGI [3] was 19.7 µM. It also gave a growth at 0.001 µM [4] of 95%, a growth at 0.001 µM [5] of 91% and a growth at 0.001 µM [6] of 95%. For the same compound, the growth at 0.1 µM [7] was 72%, the growth at 0.1 µM [8] was 93% and the growth at 0.1 µM [9] was 73%. It also gave a growth at 0.1 µM [10] of 64%, a growth at 0.01 µM [11] of 90% and a growth at 0.01 µM [12] of 78%. The growth at 10 µM [13] was 100%, the growth at 0.1 µM [14] was 87% and the growth at 0.1 µM [15] was 47%. The growth at 1 µM [16] was -20%, the growth at 1 µM [17] was 27% and the growth at 0.01 µM [18] was 96%. The growth at 1 µM [19] was 43%, the GI50 [20] was 1.48 µM and the IC50 [20] was 1.48 µM. It also gave a TGI [20] of 12.6 µM, a CC50 [20] of 41.9 µM and a GI50 [21] of 2.17 µM. The IC50 [21] was 2.17 µM, the TGI [21] was 14.6 µM and the CC50 [21] was 68.8 µM. The GI50 [22] was 1.6 µM, the IC50 [22] was 1.6 µM and the TGI [22] was 4.71 µM. For the same compound, the CC50 [22] was 17.1 µM, the GI50 [23] was 3.62 µM and the IC50 [23] was 3.62 µM. For the same compound, the TGI [23] was 15 µM, the CC50 [23] was 45.1 µM and the GI50 [24] was 1.27 µM. It also gave an IC50 [24] of 1.27 µM, a TGI [24] of 6.19 µM and a CC50 [24] greater than 100 µM. For the same compound, the GI50 [25] was 1.79 µM, the IC50 [25] was 1.79 µM and the TGI [25] was “inactive”. It also gave a CC50 [25] greater than 100 µM.
